This note sets out measurements from publication PMC2699564 (Journal of medicinal chemistry, 2009).

Series [1] relates to RIF tumors. In words: In vivo PDT efficacy. Details: species or system C3H mice. The following applies: for tumor free mice (tumor cure) / tumor free mice (tumor cure) at day 60: 665 nm, 135 J/cm^2, 75 mW/cm^2 at 24 h post-injection, five mice/group; for toxicity (deaths post PDT): 135 J/cm^2, five mice/group. An outline of the steps:
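Female C3H/HeJ mice received 2×10^5 RIF cells intradermally in HBSS lacking Ca²⁺/Mg²⁺. At 4–5 mm tumors, hair was removed and test compound given i.v. the day before light, at 0.5, 1.0 or 1.5 μmol/kg, five mice/group. At 24 h, mice were restrained unanaesthetised and tumor irradiated with dye laser at 665 nm: 1 cm², 75 mW/cm², 135 J/cm², 30 min. Mice were watched daily for weight loss, scabbing and regrowth; V = (L × W²)/2. Sacrificed at 400 mm³; cured if no regrowth by day 60.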

Series [2] relates to RIF tumors. In words: In vivo biodistribution of ^124I-labeled compounds. Details: species or system C3H mice. The settings on record: for tumor uptake compared among compounds 1-3 / tumor uptake: RIF tumor; for tumor uptake compared among compounds 1-3 / liver and spleen uptake compared among compounds 1-3: 24-96 h post injection; for tumor uptake: ^124I-labeled, i.v.; for liver and spleen uptake compared among compounds 1-3: C3H mice. The procedure, abridged:
(§1)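 ¹²⁴I-labeled test compound (radiochemical purity >95%, in saline with 10% ethanol) given via tail vein at 15–200 μCi; 3–4 mice per compound/time point. Sacrificed at 24, 48, 72 and 96 h. Blood, tumor, heart, liver, spleen, kidney, lung, muscle, gut and stomach removed and weighed. Activity measured by gamma well counter; uptake expressed as %ID/g; mean of 3 or 4 mice.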

In a further series the test system is Colon-26 tumors. In words: In vivo biodistribution of ^124I-labeled 1. Details: species or system BALB/c mice. The following applies: for tumor uptake: Colon-26 tumor, ^124I-labeled, i.v. The procedure, abridged: as §1
In a further series the test system is Colon-26 tumor. In words: microPET imaging, RUV and relative tumor activity, Colon-26 tumor. Type of series: in vivo.
The subject of another series is RIF tumor. Nature of the series: microPET imaging, RUV and relative tumor activity, RIF tumor. The series is classed as in vivo.
For a further series, the system named is Colon-26 cells. In words: In vitro cell uptake, Colon-26 cells. Type of series: cell-based.
In series [3] the test system is radiation-induce fibrosarcoma (RIF) cells. Nature of the series: In vitro photosensitizing efficacy. Type of series: cell-based. The settings on record: 24 h incubation, 0.25 μM (Figure 8), light 0-4 J/cm^2, MTT.
The subject of another series is RIF cells. In words: In vitro cell uptake by fluorescence, RIF cells. The series is classed as cell-based. The procedure, abridged:
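RIF cells incubated with test compound; cellular uptake read by fluorescence at 3 and 24 h post-incubation.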

SMILES strings stand for the structures.

Take `CCC1=C(C)c2cc3[nH]c(cc4nc(c5c6[nH]c(cc1n2)c(C)c6C(=O)C5)[C@@H](CCC(=O)OC)[C@@H]4C)c(C)c3C(C)OCc1cccc([124I])c1` (some centres unmarked) [Compound 1, 3-{1′-(m-iodobenzyloxy)ethyl}pyropheophorbide-a methyl ester]: the “tumor free mice (tumor cure)” value with RIF tumors [1] (1.00 μmole/kg i.v.) is “one out of five mice was tumor free”. Further, the “tumor free mice (tumor cure) at day 60” value with RIF tumors [1] (1.5 μmol/kg i.v.) is listed as “four out of five mice were tumor free”. For the same compound, the “tumor uptake compared among compounds 1-3” value with RIF tumors [2] was “highest tumor uptake value at 24 and 48 hrs time points”. Further, the tumor uptake in the series with RIF tumors [2] (24 h post injection) worked out at 4.1 %ID/g; in the series with RIF tumors [2] (48 h post injection), 2.1 %ID/g; with RIF tumors [2] (72 h post injection), 0.8 %ID/g; with RIF tumors [2] (96 h post injection), 0.6 %ID/g; with Colon-26 tumors (24 h post injection), 4.6 %ID/g; in the series with Colon-26 tumors (48 h post injection), 4.4 %ID/g. For the same compound, the tumor uptake with Colon-26 tumors (72 h post injection) was 2.5 %ID/g; in the series with Colon-26 tumors (96 h post injection), 2.0 %ID/g. The “tumor uptake in Colo-26 relative to RIF” value in the series with Colon-26 tumors (72 h post injection) and in the series with Colon-26 tumors (96 h post injection) was 3 fold throughout. In addition, in the series on Colon-26 tumors (^124I-labeled 1), the “blood uptake, BALB/c vs C3H mice” value is on record as “slightly higher blood uptake in BALB/c mice than C3H mice”. Further, in the series on Colon-26 tumors (^124I-labeled 1), the “uptake in other organs, BALB/c vs C3H mice” value is reported as “lower uptake in BALB/c mice than the C3H mice”. For the same compound, the “relative tumor activity over time” value with Colon-26 tumor (24-96 h) is “increasing relative quantity of activity in the tumor”. In the series with Colon-26 tumor (after 48 hours of injection), the “relative uptake value (RUV) compared with RIF tumor” value is recorded as “higher RUV values than RIF tumor”. Moreover, the “relative tumor activity (tumor activity to whole body activity in image)” value in the series on RIF tumor (RIF tumor, ^124I-1 about constant over three scans in 3 days) is on record as about 0.035. Moreover, the “time of best tumor contrast in PET images” value with RIF tumor (both tumor models (RIF and Colon-26), post injection) was found to be 72 h.
In the case of `CCC1=C(C)c2cc3[nH]c(cc4nc(c5c6[nH]c(cc1n2)c(C)c6C(=O)C5)[C@@H](CCC(=O)N[C@@H]1[C@@H](O)[C@H](O)[C@@H](CO)O[C@H]1O)[C@@H]4C)c(C)c3C(C)OCc1cccc([124I])c1` (some centres unmarked) [Compound 2, 3-{1′-(m-iodobenzyloxy)ethyl}-17[2]-(2-amino-2-deoxy)glucosamide-pyropheo phorbide-a], in the series on Colon-26 cells, the “cell uptake compared to compound 1” value is given as “higher uptake”. Further, the “tumor free mice (tumor cure)” value with RIF tumors [1] (0.50 μmole/kg i.v.) is “one out of five mice was tumor free”. Moreover, the “tumor free mice (tumor cure)” value in the series on RIF tumors [1] (1.00 μmole/kg i.v.) is recorded as “two out of five mice were tumor free”. Also, in the series on RIF tumors [1] (1.5 μmol/kg i.v.), the “toxicity (deaths post PDT)” value is recorded as “two mice died within 24 h post PDT” and the “tumor free mice (tumor cure) at day 60” value is recorded as “two out of remaining three mice were tumor free”. In the series with RIF tumors [2], the “liver and spleen uptake compared among compounds 1-3” value is “lower spleen and liver uptake than 3 but higher than that of 1”; the “tumor uptake compared among compounds 1-3” value is “least tumor uptake among all compounds at all time points”. The “in vitro PDT efficacy compared to 1” value in series [3] is recorded as “more effective than the corresponding non-carbohydrate analog 1”. Besides, in the series with RIF cells, the “cell uptake compared to compound 1” value was “higher uptake”.
As to `CCC1=C(C)c2cc3[nH]c(cc4nc(c5c6[nH]c(cc1n2)c(C)c6C(=O)C5)[C@@H](CCC(=O)N[C@@H]1O[C@H](CO)[C@H](O)[C@H](O)[C@H]1O)[C@@H]4C)c(C)c3C(C)OCc1cccc([124I])c1` (some centres unmarked) [Compound 3, {1′-(m-iodobenzyloxy)ethyl}-17[2]-(1-amino-1-deoxy)galactosamide-pyro pheophorbide-a], the “cell uptake compared to compound 1” value in the series on Colon-26 cells and in the series on RIF cells was “higher uptake” in each case. Further, the results for the “toxicity (deaths post PDT)” value in the series with RIF tumors [1] (1.00 μmole/kg i.v.) and in the series on RIF tumors [1] (1.5 μmol/kg i.v.) were “all five mice died within 24h post PDT” and “all five mice died within 24 h post light treatment”, respectively. For the same compound, in the series on RIF tumors [2], the “liver and spleen uptake compared among compounds 1-3” value was “considerably higher liver and spleen uptake at all time points”. Besides, the “tumor uptake compared among compounds 1-3” value with RIF tumors [2] is “higher uptake values at the 72 and 96 hrs time points”. Also, the “in vitro PDT efficacy compared to 1” value in series [3] is given as “more effective than the corresponding non-carbohydrate analog 1”.
